Type in all cases: functional, organism-based
For test [1], the species on record is Homo sapiens. Briefly: Inhibitory activity against endoperoxide (U-46,619 2 uM) induced aggregation in Human Platelets. In a few lines: (§1)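 Washed platelets from drug-free (≥10 days) human volunteers, suspended in modified Tyrode's solution pH 7.4 at 3 × 10^8/mL. Compound preincubated 3 min at 37 °C before agonist addition. Aggregation read turbidometrically (Born method, Mustard modification) in a dual-channel aggregometer. Values mean ± SEM from four to six donors; tested up to 400 μM.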

The species entered for test [2] is Homo sapiens. Put plainly: Inhibitory activity against thrombin (0.03 U/mL) induced aggregation in Human Platelets. An outline of the steps: as §1
Test [3] is filed under the species Homo sapiens. Put plainly: Inhibitory activity against phospholipase C (PLC 0.05 U/mL) induced aggregation in Human Platelets. In a few lines: as §1
For test [4], the species on record is Homo sapiens. Put plainly: Inhibitory activity against endoperoxide (U-46,619 2 uM) induced aggregation in Human Platelets; NI is No Inhibitory activity up to a concentration of 400 uM. An outline of the steps: as §1
The species entered for test [5] is Homo sapiens. Briefly: Inhibitory activity against thrombin (0.03 U/mL) induced aggregation in Human Platelets; NI is No Inhibitory activity up to a concentration of 400 uM. In a few lines:
as §1

The structures appear in SMILES notation.

As a reminder, the IC50 is the concentration needed to halve the response being measured.

With `COc1cc(C[C@H]2NCCc3cc(O)c(O)cc32)cc(OC)c1OC`, the IC50 in the test filed under Homo sapiens [1] was 0.14 µM; in the test filed under Homo sapiens [2], 150 µM; in the test listed under Homo sapiens [3], 175 µM.
As to `COc1cc(CC2NCCCc3cc(O)c(O)cc32)cc(OC)c1OC` (configuration not stated), the results for the IC50 in the test listed under Homo sapiens [3], in the test filed under Homo sapiens [4] and in the test filed under Homo sapiens [5] were 30 µM, “No inhibition” and “No inhibition”, respectively.
For `COc1cc(CC2NCCCc3cc4c(cc32)OCO4)cc(OC)c1OC` (configuration not stated), the half-maximal inhibitory concentration (IC50) in the test listed under Homo sapiens [3] was 3 µM; in the test filed under Homo sapiens [4], “No inhibition”; in the test listed under Homo sapiens [5] it was “No inhibition”.
In the case of `COc1cc(C[C@@H]2NCCc3cc(O)c(O)cc32)cc(OC)c1OC` [TRETOQUINOL], the concentration for half-maximal inhibition (IC50) in the test listed under Homo sapiens [1] is 11 µM; in the test listed under Homo sapiens [2], 50 µM; in the test filed under Homo sapiens [3], 50 µM.

Values taken from ChEMBL document CHEMBL1123391, “Synthesis and investigation of the beta-adrenoceptor agonist and platelet antiaggregatory properties of 1,7,8-trisubstituted 2,3,4,5-tetrahydro-1H-2-benzazepine analogues of trimetoquinol” (J Med Chem, 1986).
